Test results from publication PMC7581536 (Journal of pharmaceutical and biomedical analysis, 2020).

Legend:
[1] = tested on: KDMs; details: ref [18]–[19]; cited from earlier work
[2] = Stability of stock solutions; format: physicochemical; details: stock solution (DMSO/ACN or ACN), 6 months at −20°C
In short: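 Test compound stock at 2 mg/mL: 10 mg dissolved in 0.5 mL DMSO, then diluted with ACN. Internal standard stock at 100 µg/mL in ACN. Both kept at −20°C for 6 months.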

[3] = tested on: HIV-1; details: T cell lines, via inhibition of SHMT2; ref [23]; cited from earlier work
[4] = Pharmacokinetic study of JIB-04 in rats after i.v. and oral administration; format: in vivo, rat
In short: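 Male adult SD rats with jugular vein cannulas. IV: single 5 mg/kg via jugular vein (n=5) as aqueous suspension in 12.5% cremophor EL/12.5% DMSO; blood at 2 min–24 h. Oral: single 15 mg/kg (n=6); blood at 5 min–24 h. Heparinised plasma (4000 rpm, 15 min) held at −80°C. 20 µL plasma precipitated with ACN (5 ng/mL IS, 0.1% acetic acid); UHPLC-MS/MS MRM; non-compartmental analysis per rat.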

[5] = Stability of JIB-04 in rat plasma; format: in vitro ADME; details: for RE (deviation from nominal concentration) / Calculated Concentration Mean ± SD: rat plasma; for Calculated Concentration Mean ± SD: n=6
In short: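 Blank rat plasma spiked to 0.5, 1, 50 and 800 ng/mL, six replicates per condition. Held 18 h on bench at room temperature, 24 h in auto-sampler tray, or 3 months at −80°C. Freeze-thaw: three cycles of 2–3 h room-temperature thaw and 12–24 h at −80°C. Quantified against a same-day calibration curve; accuracy as RE%, precision as CV%.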

[6] = tested on: KDM5A; details: secondary targets KDM4D/4B/4A/6B/4C; ref [18], [20]–[21]; cited from earlier work
[7] = Non-specific binding to plastic centrifuge tubes; format: physicochemical; details: neat solution, water as matrix
[8] = rats, oral 15 mg/kg, n=6, NCA (apparent)
[9] = auto-sampler (10 °C 24hr), nominal 0.5 ng/mL
[10] = auto-sampler (10 °C 24hr), nominal 1 ng/mL
[11] = auto-sampler (10 °C 24hr), nominal 50 ng/mL
[12] = auto-sampler (10 °C 24hr), nominal 800 ng/mL
[13] = bench top (18hr, RT), nominal 0.5 ng/mL
[14] = bench top (18hr, RT), nominal 1 ng/mL
[15] = bench top (18hr, RT), nominal 50 ng/mL
[16] = bench top (18hr, RT), nominal 800 ng/mL
[17] = long-term (−80 °C, 3 months), nominal 0.5 ng/mL
[18] = long-term (−80 °C, 3 months), nominal 1 ng/mL
[19] = long-term (−80 °C, 3 months), nominal 50 ng/mL
[20] = long-term (−80 °C, 3 months), nominal 800 ng/mL

## Clc1ccc(NN=C(c2ccccc2)c2ccccn2)nc1 (single isomer, unassigned) [Z-isomer]
[1]
  activity against KDMs: inactive

## Clc1ccc(N/N=C(\c2ccccc2)c2ccccn2)nc1 [JIB-04]
[2]
  stability of stock solution: stable
[3]
  block of HIV-1 Tat expression, transactivation, and virus replication: potently and selectively blocks
[4]; rat plasma, i.v. and oral samples
  concentrations in pharmacokinetic samples: 2 to 6000 ng/mL
[4]; rats, i.v. 5 mg/kg, after 24 h
  plasma concentration: 3.0 ± 1.0 ng/mL
[4]; rats, i.v. 5 mg/kg, at 2 min
  plasma concentration: 5270 ± 527.2 ng/mL
[4]; rats, i.v. 5 mg/kg, n=5, NCA
  AUC 0→24: 3661.6 ± 371.4 ng·h/mL
  AUC 0→inf: 3678.2 ± 369.0 ng·h/mL
  CL: 22.845 ± 2.362 mL/min/kg
  Half-life: 3.70 ± 0.5 h
  MRT: 2.6 ± 0.3 h
  Vd: 7.3576 ± 1.5306 L/kg
[4]; rats, i.v. samples, 5 min
  E/Z ratio in plasma: 72
[4]; rats, i.v. samples, 2 h
  E/Z ratio in plasma: 27
[4]; rats, i.v. samples, 24 h
  E/Z ratio in plasma: 0.6
[4]; rats, oral 15 mg/kg
  time to reach Cmax (range among subjects): 0.5 ~ 4 h
[4]; rats, oral 15 mg/kg vs i.v. 5 mg/kg
  oral bioavailability (F): 44.4%
[4]; rats, oral 15 mg/kg, n=6, NCA
  AUC 0→24: 4880.8 ± 1015.3 ng·h/mL
  AUC 0→inf: 4904.7 ± 1019.7 ng·h/mL
  Cmax: 812.7 ± 201.2 ng/mL
  Half-life: 3.2 ± 0.2 h
  MRT: 4.4 ± 0.3 h
  Tmax: 1.5 ± 1.4 h
[4]; [8]
  CL: 53.903 ± 1.27 mL/min/kg
  Vd: 14.9234 ± 3.6699 L/kg
[4]; rats, oral 15 mg/kg, within 5 min
  plasma concentration: 122.9 ± 51.0 ng/mL
[4]; rats, oral samples, 5 min
  E/Z ratio in plasma: 40
[4]; rats, oral samples, 2 h
  E/Z ratio in plasma: 9
[4]; rats, oral samples, 24 h
  E/Z ratio in plasma: 2.3
[5]; [9]
  RE (deviation from nominal concentration): −3.2%
  Calculated Concentration Mean ± SD: 0.48 ± 0.01 ng/mL
[5]; [10]
  RE (deviation from nominal concentration): −3.5%
  Calculated Concentration Mean ± SD: 0.97 ± 0.06 ng/mL
[5]; [11]
  RE (deviation from nominal concentration): −2.7%
  Calculated Concentration Mean ± SD: 48.6 ± 3.3 ng/mL
[5]; [12]
  RE (deviation from nominal concentration): −0.1%
  Calculated Concentration Mean ± SD: 799.0 ± 17.5 ng/mL
[5]; [13]
  RE (deviation from nominal concentration): 1.6%
  Calculated Concentration Mean ± SD: 0.51 ± 0.02 ng/mL
[5]; [14]
  RE (deviation from nominal concentration): −6.9%
  Calculated Concentration Mean ± SD: 0.93 ± 0.05 ng/mL
[5]; [15]
  RE (deviation from nominal concentration): −6.4%
  Calculated Concentration Mean ± SD: 46.8 ± 0.7 ng/mL
[5]; [16]
  RE (deviation from nominal concentration): 2.4%
  Calculated Concentration Mean ± SD: 819.0 ± 26.0 ng/mL
[5]; freeze and thaw (−80 °C to RT), nominal 0.5 ng/mL
  RE (deviation from nominal concentration): 1.4%
[5]; freeze and thaw (−80 °C to RT), nominal 1 ng/mL
  RE (deviation from nominal concentration): −0.8%
[5]; freeze and thaw (−80 °C to RT), nominal 50 ng/mL
  RE (deviation from nominal concentration): −2.1%
[5]; freeze and thaw (−80 °C to RT), nominal 800 ng/mL
  RE (deviation from nominal concentration): −0.9%
[5]; freeze and thaw (−80 °C to RT), three cycles, nominal 0.5 ng/mL
  Calculated Concentration Mean ± SD: 0.51 ± 0.01 ng/mL
[5]; freeze and thaw (−80 °C to RT), three cycles, nominal 1 ng/mL
  Calculated Concentration Mean ± SD: 0.99 ± 0.03 ng/mL
[5]; freeze and thaw (−80 °C to RT), three cycles, nominal 50 ng/mL
  Calculated Concentration Mean ± SD: 49.0 ± 1.3 ng/mL
[5]; freeze and thaw (−80 °C to RT), three cycles, nominal 800 ng/mL
  Calculated Concentration Mean ± SD: 793.0 ± 16.2 ng/mL
[5]; [17]
  RE (deviation from nominal concentration): −6.7%
  Calculated Concentration Mean ± SD: 0.47 ± 0.02 ng/mL
[5]; [18]
  RE (deviation from nominal concentration): −6.9%
  Calculated Concentration Mean ± SD: 0.93 ± 0.05 ng/mL
[5]; [19]
  RE (deviation from nominal concentration): −5.6%
  Calculated Concentration Mean ± SD: 47.2 ± 1.3 ng/mL
[5]; [20]
  RE (deviation from nominal concentration): −6.9%
  Calculated Concentration Mean ± SD: 745.0 ± 20.8 ng/mL
[5]; stored at −80 °C for as long as 3 months
  storage stability of plasma samples: without apparent alteration
[5]; under the experimental conditions (Table 4)
  degradation in rat plasma: no significant degradation
[6]
  inhibitory activity against KDM5A: maximal inhibitory activity
[7]
  non-specific binding to plastic centrifuge tubes: strongly binding
